Experimental data pooled from the literature.
Compare with care: the assays were run in different laboratories.
Target: Casein kinase I isoform gamma-2 (CSNK1G2, Homo sapiens, UniProt P78368)

Cc1nn(C)cc1-c1nc2c(N3CCN(Cc4ccc(Cl)cc4)CC3)c(Cl)cnc2[nH]1
remaining binding (binding; competition with immobilised ligand; 1 µM): 96%

Cn1cc(-c2cccc(N3CCc4c(sc5c4CC(C)(C)C5)C3=O)c2CO)cc(Nc2ccncn2)c1=O
inhibition (enzyme activity; inhibitor; 1 µM): 6%

Cn1cncc1[C@@](O)(COc1ccc(C#N)cc1-c1ccc(OC(F)(F)F)cc1)c1ccc(C#N)cc1
remaining binding (cell-free assay; competition with immobilised ligand; 1 µM): 64%

Cn1cc(-c2cc(F)cc(N3CCn4c(cc5c4CCCC5)C3=O)c2CO)cc(Nc2ccc(N3CCN(C4COC4)CC3)cn2)c1=O
inhibition (enzyme activity; inhibitor; 0.1 µM): 7%

CC(C)(C)c1cc(C=C(C#N)C#N)cc(Br)c1O
remaining activity (enzyme activity; inhibitor; 0.5 µM): 100%

COc1cc(Nc2ncc(F)c(Nc3ccc4c(n3)NC(=O)C(C)(C)O4)n2)cc(OC)c1OC
inhibition (binding; competition with immobilised ligand; 10 µM): 0%

COc1ncccc1-c1cnn2ccc(N3CCN(C(=O)OC(C)C)CC3)nc12
remaining binding (binding; competition with immobilised ligand; 1 µM): 100%

O=c1[nH]c2ccccc2n1C1CCN(Cc2ccc(-c3[nH]c4cc5ncnc5cc4nc3-c3ccccc3)cc2)CC1
remaining signal (cell-free assay; 0.5 µM): 101%

Nc1ncc(-c2nc(N3CCOCC3)nc(N3CCOCC3)n2)c(C(F)F)n1
remaining binding (binding; competition with immobilised ligand; 10 µM): 85%
